In ChEMBL document CHEMBL2146455, “Structure-activity studies on the spiroketal moiety of a simplified analogue of debromoaplysiatoxin with antiproliferative activity” (J Med Chem, 2012):

Assays:
[1] = tested on: Raji; test: Tumor promoting activity in human Raji cells assessed as induction of EBV-early antigen activation after 48 hrs by FITC staining based indirect immunofluorescence assay; assay type: cell-based
Outline: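 Raji cells (5 × 10⁵/mL) were grown in RPMI 1640 with 10% FBS at 37 °C and 5% CO₂, with 4 mM sodium n-butyrate as synergist. Compounds were tested at 10, 100 or 1000 nM final, with DMSO at 0.4% final, for 48 h. Cell smears were stained by indirect immunofluorescence using NPC patient serum and FITC anti-human IgG. At least 500 cells were counted and the percentage of EA-positive cells recorded.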

[2] = n-Octanol-water partition coefficient, log P of the compound by HPLC analysis; assay type: physicochemical
[3] = Growth inhibition of human HBC4 cells after 48 hrs by sulforhodamine B assay; assay type: functional; conditions: HBC4, 48 h
Outline: (§1)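 Cell line from a 39-line human cancer panel, grown in RPMI 1640 with 5% FBS and attached overnight. Exposed 48 h to drug at 10⁻⁸ to 10⁻⁴ M (tenfold steps). Sulforhodamine B read at 525 nm against control and time-0 wells. % growth = 100[(T − T₀)/(C − T₀)] from duplicate points; GI₅₀ is the level giving 50.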

[4] = tested on: MDA-MB-231; test: Growth inhibition of human MDA-MB-231 cells after 48 hrs by sulforhodamine B assay; assay type: functional; conditions: MDA-MB-231, 48 h; outline: as §1
[5] = tested on: SNB-78; test: Growth inhibition of human SNB-78 cells after 48 hrs by sulforhodamine B assay; assay type: functional; conditions: SNB-78, 48 h; outline: as §1
[6] = tested on: HCC 2998; test: Growth inhibition of human HCC2998 cells after 48 hrs by sulforhodamine B assay; assay type: functional; conditions: HCC 2998, 48 h; outline: as §1
[7] = tested on: NCI-H460; test: Growth inhibition of human NCI-H460 cells after 48 hrs by sulforhodamine B assay; assay type: functional; conditions: NCI-H460, 48 h; outline: as §1
[8] = tested on: A549; test: Growth inhibition of human A549 cells after 48 hrs by sulforhodamine B assay; assay type: functional; conditions: A549, 48 h; outline: as §1
[9] = tested on: LOX IMVI; test: Growth inhibition of human LOXIMVI cells after 48 hrs by sulforhodamine B assay; assay type: functional; outline: as §1
[10] = tested on: St-4; test: Growth inhibition of human St-4 cells after 48 hrs by sulforhodamine B assay; assay type: functional; conditions: St-4, 48 h; outline: as §1
[11] = tested on: Raji; test: Tumor promoting activity in human Raji cells assessed as induction of EBV-early antigen activation at 1 uM after 48 hrs by FITC staining based indirect immunofluorescence assay; assay type: cell-based
Outline: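 Raji B-lymphoblastoid cells (5 × 10⁵/mL) held 48 h at 37 °C, 5% CO₂, in RPMI 1640 with 10% FBS. Medium contained 4 mM sodium n-butyrate and compound at 10, 100 or 1000 nM final, with 0.4% DMSO final. Smears stained by indirect immunofluorescence using NPC patient serum and FITC anti-human IgG. At least 500 cells counted; result given as % EA-positive.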

[12] = target: Protein kinase C alpha type (Homo sapiens, UniProt P17252); test: Inhibition of [3H]PDBu binding to PKCalpha C1A domain
Outline: (§2)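 Displacement of [³H]PDBu (20 nM) from synthetic PKC C1 peptides (10−20 nM; about 3 nM properly folded) in 50 mM Tris-maleate, pH 7.4 at 4 °C. Buffer held 50 μg/mL phosphatidylserine and 3 mg/mL bovine γ-globulin, with inhibitor at various concentrations. IC₅₀ taken from 50% loss of specific binding by probit; Ki by the Sharkey–Blumberg method.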

[13] = target: Protein kinase C beta type (Homo sapiens, UniProt P05771); test: Inhibition of [3H]PDBu binding to PKCbeta C1A domain; outline: as §2
Protein kinase C beta type, sequence (P05771 whole entry, the tested form may be a part): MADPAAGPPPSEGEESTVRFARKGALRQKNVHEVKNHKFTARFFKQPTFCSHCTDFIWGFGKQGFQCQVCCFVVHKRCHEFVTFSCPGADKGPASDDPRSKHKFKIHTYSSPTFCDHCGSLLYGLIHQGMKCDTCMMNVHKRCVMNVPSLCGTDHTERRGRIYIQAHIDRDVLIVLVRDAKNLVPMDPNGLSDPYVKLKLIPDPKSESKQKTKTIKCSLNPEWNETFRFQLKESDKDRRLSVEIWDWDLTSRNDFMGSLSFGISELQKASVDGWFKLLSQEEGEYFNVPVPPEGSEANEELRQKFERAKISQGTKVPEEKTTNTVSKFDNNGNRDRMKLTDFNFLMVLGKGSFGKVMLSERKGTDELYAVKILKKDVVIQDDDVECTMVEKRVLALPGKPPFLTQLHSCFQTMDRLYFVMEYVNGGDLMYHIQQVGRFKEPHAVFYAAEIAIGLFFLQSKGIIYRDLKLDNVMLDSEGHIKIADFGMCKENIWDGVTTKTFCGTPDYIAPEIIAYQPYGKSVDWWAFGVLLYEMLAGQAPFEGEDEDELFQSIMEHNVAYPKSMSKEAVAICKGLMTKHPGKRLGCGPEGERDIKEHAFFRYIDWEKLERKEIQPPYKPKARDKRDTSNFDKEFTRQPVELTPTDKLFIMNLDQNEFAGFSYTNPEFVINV

[14] = target: Protein kinase C gamma type (Homo sapiens, UniProt P05129); test: Inhibition of [3H]PDBu binding to PKCgamma C1A domain; outline: as §2
[15] = target: Protein kinase C delta type (Homo sapiens, UniProt Q05655); test: Inhibition of [3H]PDBu binding to PKCdelta C1B domain; outline: as §2
Protein kinase C delta type, sequence (Q05655 whole entry, the tested form may be a part): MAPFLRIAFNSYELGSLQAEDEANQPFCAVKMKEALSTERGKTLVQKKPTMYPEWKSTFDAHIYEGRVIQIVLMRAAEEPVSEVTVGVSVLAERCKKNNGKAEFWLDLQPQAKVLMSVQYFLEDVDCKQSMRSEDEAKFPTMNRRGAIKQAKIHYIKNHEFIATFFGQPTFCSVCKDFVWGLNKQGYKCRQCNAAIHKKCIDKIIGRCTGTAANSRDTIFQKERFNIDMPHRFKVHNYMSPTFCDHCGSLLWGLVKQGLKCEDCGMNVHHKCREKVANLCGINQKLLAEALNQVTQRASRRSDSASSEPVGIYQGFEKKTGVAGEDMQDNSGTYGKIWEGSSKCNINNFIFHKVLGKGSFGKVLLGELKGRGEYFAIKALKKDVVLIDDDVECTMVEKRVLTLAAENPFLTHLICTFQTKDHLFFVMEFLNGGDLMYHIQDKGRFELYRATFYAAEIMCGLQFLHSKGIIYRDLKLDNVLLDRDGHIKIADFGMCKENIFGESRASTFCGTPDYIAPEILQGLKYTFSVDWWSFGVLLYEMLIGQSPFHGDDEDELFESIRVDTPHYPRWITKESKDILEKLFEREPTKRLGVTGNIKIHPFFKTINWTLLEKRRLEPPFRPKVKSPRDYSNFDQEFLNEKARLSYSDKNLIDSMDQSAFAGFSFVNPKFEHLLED

[16] = target: T1, Protein kinase C epsilon type (Homo sapiens, UniProt Q02156); test: Inhibition of [3H]PDBu binding to PKCepsilon C1B domain; outline: as §2
T1 sequence (Q02156 whole entry): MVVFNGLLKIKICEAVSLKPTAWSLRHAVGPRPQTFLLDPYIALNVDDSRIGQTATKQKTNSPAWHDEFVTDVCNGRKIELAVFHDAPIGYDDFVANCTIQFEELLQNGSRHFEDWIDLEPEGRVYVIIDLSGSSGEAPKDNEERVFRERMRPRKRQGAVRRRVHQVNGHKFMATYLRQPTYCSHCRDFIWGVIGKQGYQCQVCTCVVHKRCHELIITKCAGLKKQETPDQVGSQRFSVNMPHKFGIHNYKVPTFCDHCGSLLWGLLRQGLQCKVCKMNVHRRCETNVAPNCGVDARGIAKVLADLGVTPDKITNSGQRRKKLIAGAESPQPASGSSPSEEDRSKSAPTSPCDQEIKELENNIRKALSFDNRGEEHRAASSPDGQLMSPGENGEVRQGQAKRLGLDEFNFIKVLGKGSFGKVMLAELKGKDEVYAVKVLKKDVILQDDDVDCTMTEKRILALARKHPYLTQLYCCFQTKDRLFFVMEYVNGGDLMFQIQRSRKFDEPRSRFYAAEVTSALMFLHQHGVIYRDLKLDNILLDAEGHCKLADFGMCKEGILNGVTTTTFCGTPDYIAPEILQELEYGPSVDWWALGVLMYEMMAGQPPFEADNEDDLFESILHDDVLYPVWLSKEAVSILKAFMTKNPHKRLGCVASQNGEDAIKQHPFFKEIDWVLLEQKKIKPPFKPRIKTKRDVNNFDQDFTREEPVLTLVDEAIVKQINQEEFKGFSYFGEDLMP

[17] = target: Protein kinase C eta type (Homo sapiens, UniProt P24723); test: Inhibition of [3H]PDBu binding to PKCeta C1B domain; outline: as §2
Protein kinase C eta type, sequence (P24723 whole entry, the tested form may be a part): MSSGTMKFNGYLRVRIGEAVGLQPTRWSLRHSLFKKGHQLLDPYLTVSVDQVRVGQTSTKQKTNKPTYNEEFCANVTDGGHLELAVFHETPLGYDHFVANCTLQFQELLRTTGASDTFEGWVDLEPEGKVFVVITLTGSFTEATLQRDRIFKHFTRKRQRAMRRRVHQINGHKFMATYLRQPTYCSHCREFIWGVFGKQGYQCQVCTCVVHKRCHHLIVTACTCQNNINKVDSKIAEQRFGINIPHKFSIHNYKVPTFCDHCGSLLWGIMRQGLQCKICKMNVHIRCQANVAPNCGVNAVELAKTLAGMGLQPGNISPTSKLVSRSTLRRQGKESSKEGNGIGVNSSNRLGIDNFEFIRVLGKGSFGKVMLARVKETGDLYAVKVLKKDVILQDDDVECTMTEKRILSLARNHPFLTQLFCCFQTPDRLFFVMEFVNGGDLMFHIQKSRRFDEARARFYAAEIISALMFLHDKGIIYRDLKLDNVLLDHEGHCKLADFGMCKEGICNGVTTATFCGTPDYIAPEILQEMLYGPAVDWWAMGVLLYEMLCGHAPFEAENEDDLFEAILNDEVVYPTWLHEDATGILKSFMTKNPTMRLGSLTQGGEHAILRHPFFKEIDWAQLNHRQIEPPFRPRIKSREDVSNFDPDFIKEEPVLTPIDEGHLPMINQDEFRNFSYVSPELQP

[18] = target: Protein kinase C theta type (Homo sapiens, UniProt Q04759); test: Inhibition of [3H]PDBu binding to PKCtheta C1B domain; outline: as §2
Protein kinase C theta type, sequence (Q04759 whole entry, the tested form may be a part): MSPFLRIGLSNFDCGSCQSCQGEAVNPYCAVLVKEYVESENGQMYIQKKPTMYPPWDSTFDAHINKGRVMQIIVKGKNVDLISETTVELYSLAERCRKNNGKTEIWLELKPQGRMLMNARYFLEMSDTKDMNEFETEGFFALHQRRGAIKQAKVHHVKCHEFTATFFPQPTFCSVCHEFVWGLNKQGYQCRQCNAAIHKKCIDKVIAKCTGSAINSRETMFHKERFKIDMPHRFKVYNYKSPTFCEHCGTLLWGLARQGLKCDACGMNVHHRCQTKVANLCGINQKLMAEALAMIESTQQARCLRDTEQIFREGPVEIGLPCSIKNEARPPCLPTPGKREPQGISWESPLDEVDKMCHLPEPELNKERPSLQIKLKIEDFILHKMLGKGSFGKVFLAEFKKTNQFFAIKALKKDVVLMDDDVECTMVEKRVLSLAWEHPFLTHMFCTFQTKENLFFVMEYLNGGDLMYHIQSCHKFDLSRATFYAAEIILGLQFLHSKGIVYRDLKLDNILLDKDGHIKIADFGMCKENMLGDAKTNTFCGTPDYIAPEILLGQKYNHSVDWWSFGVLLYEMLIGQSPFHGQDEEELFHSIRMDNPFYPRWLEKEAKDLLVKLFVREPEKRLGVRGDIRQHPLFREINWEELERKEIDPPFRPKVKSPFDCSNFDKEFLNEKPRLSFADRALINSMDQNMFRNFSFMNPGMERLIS

[19] = tested on: Mus musculus; test: Tumor promoting activity in ICR mouse assessed as effect on DMBA-mediated skin carcinogenesis at 8.5 nmol administered 1 week after DMBA challenge twice weekly measured after 20 weeks by two-stage carcinogenesis test; assay type: organism-based; conditions: in vivo, 3360 h
Outline: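 Two-stage skin carcinogenesis in ICR mice, with 10 mice per group. The back skin was initiated with a single 390 nmol DMBA dose, then treated with the test compound. The control group received DMBA plus 1.7 nmol TPA. Read-outs were percentage of tumor-bearing mice and papillomas per mouse, compared by Fisher's exact test and Welch's t-test (p < 0.05).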

[20] = tested on: Mus musculus; test: Tumor promoting activity in ICR mouse assessed as effect on DMBA-mediated skin carcinogenesis at 1.7 nmol administered 1 week after DMBA challenge twice weekly measured by two-stage carcinogenesis test; assay type: organism-based; conditions: in vivo, 168 h
Outline: (§3)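 Two-stage mouse skin model in ICR mice, 10 per group. Back skin initiated with a single 390 nmol dose of DMBA, then promoted with 1.7 nmol of test compound; TPA served as control. Scored as tumor-bearing mice (%), compared by Fisher's exact test, and papillomas per mouse, compared by Welch's t-test; p < 0.05.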

[21] = tested on: Mus musculus; test: Tumor promoting activity in ICR mouse assessed as effect on DMBA-mediated skin carcinogenesis at 1.7 nmol administered 1 week after DMBA challenge twice weekly measured after 6 weeks by two-stage carcinogenesis test; assay type: organism-based; conditions: in vivo, 1008 h; outline: as §3
[22] = tested on: Mus musculus; test: Tumor promoting activity in ICR mouse assessed as effect on DMBA-mediated skin carcinogenesis at 1.7 nmol administered 1 week after DMBA challenge twice weekly measured after 11 weeks by two-stage carcinogenesis test; assay type: organism-based; conditions: in vivo, 1848 h; outline: as §3
[23] = tested on: Mus musculus; test: Tumor promoting activity in DMBA treated ICR mouse assessed as number of papillomas at 1.7 nmol administered 1 week after DMBA challenge twice weekly measured after 20 weeks by two-stage carcinogenesis test; assay type: organism-based; conditions: in vivo, 3360 h; outline: as §3

## CC1(C)CC[C@@H]2CC(=O)O[C@@H](CO)CC(=O)O[C@@H]3C[C@@H](CCCCc4cccc(O)c4)O[C@@]1(C3)O2
[1]
  Activity: Toxic
[2]
  logP: 3.3

## C[C@@H]1CC(C)(C)[C@@]23C[C@@H](C[C@@H](CCCCc4cccc(O)c4)O2)OC(=O)C[C@H](CO)OC(=O)C[C@@H]1O3
[3]
  GI50: 275 nM
[4]
  GI50: 1550 nM
[5]
  GI50: 17400 nM
[6]
  GI50: 4070 nM
[7]
  GI50: 1260 nM
[8]
  GI50: 7410 nM
[9]
  GI50: 4170 nM
[10]
  GI50: 6030 nM
[11]
  Activity: < 10%
[12]
  Ki: 15 nM
[13]
  Ki: 15 nM
[14]
  Ki: 12 nM
[15]
  Ki: 3.3 nM
[16]
  Ki: 17 nM
[17]
  Ki: 5.9 nM
[18]
  Ki: 2.9 nM
[2]
  logP: 3.7

## C[C@H]1[C@@H]2C[C@@]3(O[C@H](CCC3(C)C)CC(=O)O[C@@H](CO)CC(=O)O2)O[C@@H]1CCCCc1cccc(O)c1
[3]
  GI50: 33.1 nM
[4]
  GI50: 126 nM
[5]
  GI50: 891 nM
[6]
  GI50: 339 nM
[7]
  GI50: 85.1 nM
[8]
  GI50: 977 nM
[9]
  GI50: 617 nM
[10]
  GI50: 575 nM
[11]
  Activity: < 10%
[19]
  Activity: Non-toxic
[12]
  Ki: 4.7 nM
[13]
  Ki: 12 nM
[14]
  Ki: 5.5 nM
[15]
  Ki: 0.46 nM
[16]
  Ki: 2 nM
[17]
  Ki: 0.45 nM
[18]
  Ki: 0.54 nM
[2]
  logP: 3.6

## CO[C@@H](CC[C@H](C)[C@H]1O[C@@]23C[C@H](OC(=O)C[C@H]([C@@H](C)O)OC(=O)C[C@](O)(O2)[C@H](C)CC3(C)C)[C@@H]1C)c1cccc(O)c1 [DEBROMOAPLYSIATOXIN]
[3]
  GI50: 339 nM
[4]
  GI50: 933 nM
[5]
  GI50: 15800 nM
[6]
  GI50: 813 nM
[7]
  GI50: 347 nM
[8]
  GI50: 1150 nM
[9]
  GI50: 2040 nM
[10]
  GI50: 363 nM
[11]
  Activity: Toxic
[12]
  Ki: 0.26 nM
[13]
  Ki: 0.17 nM
[14]
  Ki: 0.38 nM
[15]
  Ki: 0.2 nM
[16]
  Ki: 0.63 nM
[17]
  Ki: 0.11 nM
[18]
  Ki: 0.11 nM
[2]
  logP: 4.4
[20]
  Activity: Toxic

## CCCCCCCCCCCCCC(=O)O[C@@H]1[C@@H](C)[C@@]2(O)[C@@H](C=C(CO)C[C@]3(O)C(=O)C(C)=C[C@@H]23)[C@@H]2C(C)(C)[C@]12OC(C)=O [PHORBOL MYRISTATE ACETATE]
[11]
  Activity: Toxic
[21]
  Activity: Toxic
[22]
  Activity: 100%
[23]
  Activity: Toxic
